IDE cell activ – boosts human insulin-degrading enzyme activity in HEK cells; hit rate 0.073% among 340,000; activation, % at 5.96 µM; FAbeta-B cleavage, fluorescence polarization; 0% vehicle, 100% cell-free pure enzyme wells; AID 493087;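 active = activation above the mean of all tested compounds plus 3 SD, set per screening campaign, cut at about 17% in these data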
CSN inh – blocks human CSN-mediated cullin deneddylation; hit rate 0.38% among 360,000; Q92905; inhibition, % at 12.5 µM; AID 651999; Purified CSN, SCF-Nedd8-OG deneddylation, fluorescence polarization;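 active = pattern-corrected inhibition above about 35%, with an unprinted fluorescence ratio check between 0.5 and 1.5, limit read from the data, passing the limit was not always enough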
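Assay system: Purified human Csn5 enzyme expressed in HEK293T cells | Amount: Enzyme 0.24 nM | Measured by: Fluorescence polarization readout | Medium: Tris/NaCl/DTT buffer, pH 7.5 | Compound dosing: One concentration, 12.5 µM, 0.25% DMSO | Times: 90 min incubation of compound, enzyme and substrate at room temperature | Control set: no-enzyme wells high, enzyme-with-substrate wells low | Read-out: % inhibition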
TbMetRS inhib – blocks T. brucei methionyl-tRNA synthetase activity; purified T. brucei MetRS, ATP depletion, Kinase-Glo luminescence; inhibition, % at 11.9 µM; hit rate 0.4% among 360,000;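 active = inhibition above a per-plate cutoff of the control wells' mean inhibition plus 3 SD, cut at about 5.5% in these data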
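Dosing: 11.9 µM compound single dose, 0.9% DMSO; Assay system: purified T. brucei MetRS enzyme; Measured by: Kinase-Glo luciferase luminescence reporting remaining unconsumed ATP; Schedule: 15 min plus 2 h at 25 °C.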
IDE cell inh – inhibitors of human insulin-degrading enzyme in cells; HEK cells, FAbetaB cleavage, fluorescence polarization; inhibition, % at 5.59 µM; hit rate 0.41% among 320,000;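 active = percent inhibition above the average of all tested compounds plus 3 SD, set per screening campaign, cut at about 16% in these data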;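 note: IDE supplied by intact live HEK cells; FP after avidin binding of uncleaved biotin substrate so inhibition keeps polarization high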
HNF4A DNA FP – change in binding of human HNF4 alpha to DNA | AID 1224865 | hit rate 0.3% among 360,000 | activity change, % at 10 µM | HNF4a-FITC DNA binding, fluorescence polarization, 1 h; in the data active = activity change above about 30%, passing the limit was not always enough
TPT1 inh – inhibitors of Candida albicans tRNA 2'-phosphotransferase TPT1; AID 1962; inhibition, % at 5 µM; hit rate 0.81% among 300,000; recombinant caTPT1, FP RNA substrate dephosphorylation;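 active = inhibition above the mean of all tested compounds plus 3 SD, set per screening campaign, cut at about 24% in these data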
IDE inh confirm – confirmation of human insulin-degrading enzyme inhibitors in cells. inhibition, % at 5.59 µM. shares compounds with IDE cell inh. hit rate 51% among 1,200. HEK cells, FAbetaB cleavage, fluorescence polarization;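 active = mean inhibition across triplicate wells above the cutoff set by the earlier primary insulin-degrading enzyme screen, cut at about 16% in these data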
HEK293 tox – HEK cell cytotoxicity, counter-screen for IDE inhibitors; hit rate 28% among 1,200; HEK293 cytotoxicity, ATP luminescence; shares compounds with IDE cell inh; inhibition, % at 5.59 µM; in the data active = inhibition above about 22%
A number is an active result; n = inactive; x = no result given. The list is not random: actives were taken first. Their share in the collection is about 1.7%.

SMILES	IDE cell activ	CSN inh	TbMetRS inhib	IDE cell inh	HNF4A DNA FP	TPT1 inh	IDE inh confirm	HEK293 tox
COc1cccc2c1cc1c(=O)n(CC(=O)NCCCN3CCCCC3)nc(C)n12	n	n	n	n	n	n	x	x
O=C(CSc1nnc2c(n1)[nH]c1ccccc12)Nc1ccc(N2CCOCC2)cc1	n	n	n	n	n	n	x	x
CC(=O)O[C@@H]1C[C@H]2C(C)(C)C(=O)C=C[C@]2(C)[C@H]2CC[C@@]3(C)[C@H](c4ccoc4)OC(=O)[C@H]4O[C@]43[C@@]21C	n	n	n	18.1	n	n	n	58.2
CN(C)c1ccc(/C=C/C(=O)c2ccc3c(c2)OCO3)cc1	n	n	n	73	n	x	119	n
OC[C@@H]1CN(CCN2CCOCC2)C[C@H](n2cnc3c(NC4CCCC4)ncnc32)O1	x	n	n	x	n	x	x	x
COc1ccc(S(=O)(=O)Nc2ccc3c(c2)OCO3)cc1	n	n	n	n	n	n	x	x
COc1cc(OC)cc(C(=O)Nc2cccc(NC(=O)c3cc(OC)cc(OC)c3)n2)c1	n	n	n	17	n	n	n	n
CC(C)CC1NC(=O)c2cc(Cl)ccc2-n2c1nc1ccc(F)cc1c2=O (stereo not given)	x	x	x	n	x	x	x	x
N[C@@H](C(=O)N[C@@H]1C(=O)N2C(C(=O)O)=C(Cl)CS[C@H]12)c1ccccc1	n	n	n	n	n	n	x	x
CCOC(=O)N1CCN(c2ccnc3cc(Cl)ccc23)CC1	n	n	n	37	n	n	20	n
COc1ccccc1Nc1ccc(NC(=O)c2cccc([N+](=O)[O-])c2C)cc1	n	n	n	17	n	n	n	39
Cc1n[nH]c(C)c1N1C(=O)c2cccc3c(N4CCCCCC4)ccc(c23)C1=O	n	n	n	122	n	n	26	n
COc1ccc(/C=C/C(=O)OCC(=O)Nc2ccc(N3CCOCC3)cc2)cc1	n	n	n	n	n	n	x	x
COc1cccc(NC(=O)Cn2c(CCC(=O)O)ccc2-c2ccc(Cl)cc2)c1	n	n	n	n	n	n	x	x
Cc1cccc(C(=O)Nc2ccnc(-c3cccnc3)n2)c1	n	n	n	44	n	n	31	n
CN(C(=O)COC(=O)c1cc2c(s1)CCCCC2)C1CCS(=O)(=O)C1 (stereo not given)	n	n	n	n	n	n	x	x
CN1CCc2c(sc3c2C(=O)NC(c2ccco2)N3)C1 (stereo not given)	n	n	n	n	n	n	x	x
COc1coc(C(O)C[N+](=O)[O-])cc1=O (stereo not given)	n	n	n	n	n	n	x	x
COc1cccc(C2c3[nH]c4ccccc4c3C[C@H]3C(=O)N(CCCOC(C)C)CC(=O)N23)c1 (stereo not given in full)	n	n	n	n	n	n	x	x
C/C(CC(=O)Nc1cccc(Cl)c1Cl)=N\NC(=O)c1ccccc1N	n	n	n	n	n	n	x	x
Cc1ccc(S(=O)(=O)Nc2cc(C(C(=O)OC(C)C)C(=O)C(F)(F)F)c(O)c3ccccc23)c(C)c1 (stereo not given)	n	n	n	22	n	n	n	n
Cc1nc2c(ccc3nc(NC(=O)c4ccc5c(c4)OCCO5)sc32)s1	n	45	n	19	n	n	n	31
O=C(O)Cn1c(O)c(C=Nc2ccccc2)sc1=S	n	n	n	n	n	n	x	x
O=C(C1=C[C@@H](C2CCCCC2)C[C@@H](OCc2ccc(CO)cc2)O1)N1CCN(Cc2ccccc2)CC1	n	n	n	19	n	n	n	n
Cn1nc(C2CC2)cc1NC(=O)C1(C)CCN1C(=O)Cc1ccc(-c2ccccc2)cc1 (stereo not given)	x	n	n	x	n	x	x	x
CC(=O)Nc1cc(N=Cc2ccc(O)cc2O)c(Cl)cc1Cl	n	n	n	18	n	n	32	n
c1ccc2c(-c3[nH]ncc3CNCCCn3ncc4ccccc43)cccc2c1	n	n	n	n	n	n	x	x
CCCCc1cc(=O)oc2c(C)c(OCC(=O)N3C[C@H]4C[C@@H](C3)c3cccc(=O)n3C4)ccc12	n	n	n	23	n	n	n	n
COc1ccc(NC(=O)c2ccc(-c3ccccc3)cc2)cc1S(=O)(=O)N1CCOCC1	n	n	n	22	n	n	19	61
COc1ccccc1NS(=O)(=O)c1cccc(NC(=O)C2CC(=O)N(Cc3ccccc3)C2)c1 (stereo not given)	n	n	n	n	n	n	x	x

High-throughput results from PubChem BioAssay.
